Experimental data: ChEMBL document CHEMBL3872225, “Synthesis, binding assays, cytotoxic activity and docking studies of benzimidazole and benzothiophene derivatives with selective affinity for the CB2 cannabinoid receptor” (Eur J Med Chem, 2016)
pIC50, pKi: −log10 of the molar value.

Legend:
Cannabinoid receptor 1 = Cannabinoid receptor 1 (Homo sapiens, UniProt P21554); test: Displacement of [3H]CP-55940 from human recombinant CB1 receptor expressed in HEK293 cell membranes incubated for 1.5 hrs
How it was run: (§1)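 Membranes from HEK-293 cells overexpressing human CB1 or CB2 incubated with increasing compound concentrations and 0.5 nM [3H]CP-55,940 at 30 °C for 1.5 h. […] Selectivity index is Ki CB1/Ki CB2.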

[1] = target: Cannabinoid receptor 1 (CB1) (Homo sapiens, UniProt P21554); test: Displacement of [3H]CP-55940 from human recombinant CB1 receptor expressed in HEK293 cell membranes at 1 uM incubated for 1.5 hrs relative to control; conditions: probe [3H]CP-55940
How it was run: (§2)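 Single-point screen on HEK-293 membranes overexpressing human CB1 or CB2. […] Compounds displacing more than 50% at 1 μM went on to full curves.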

Cannabinoid receptor 2 [2] = target: T1, Cannabinoid receptor 2 (Homo sapiens, UniProt P34972); test: Displacement of [3H]CP-55940 from human recombinant CB2 receptor expressed in HEK293 cell membranes at 1 uM incubated for 1.5 hrs relative to control; how it was run: as §2
Cannabinoid receptor 2 [3] = target: T1, Cannabinoid receptor 2; test: Displacement of [3H]CP-55940 from human recombinant CB2 receptor expressed in HEK293 cell membranes incubated for 1.5 hrs; how it was run: as §1
Homo sapiens = organism: Homo sapiens; test: Selectivity index, ratio of Ki for displacement of [3H]CP-55940 from human recombinant CB1 receptor to Ki for displacement of [3H]CP-55940 from human recombinant CB2 receptor; how it was run: as §1
[4] = Cytotoxicity against human HeLa cells assessed as reduction in cell viability measured after 72 hrs by MTT assay; format: functional, cell-based
How it was run: (§3)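 Cells kept in RPMI 1640 with 5% FBS, penicillin/streptomycin, 37 °C, 5% CO2. Seeded at 10,000 cells/well, then exposed to compounds at 0.001–10 μM in 5% FBS-RPMI for 72 h at 37 °C. MTT added for 4 h, formazan dissolved overnight in 10% SDS/0.1 mM HCl, absorbance read at 570 nm. […] Etoposide as positive control.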

[5] = Cytotoxicity against resistant human HCT116 cells assessed as reduction in cell viability measured after 72 hrs by MTT assay; format: functional, cell-based; conditions: HCT-116, 72 h; how it was run: as §3
[6] = Cytotoxicity against African green monkey Vero cells assessed as reduction in cell viability measured after 72 hrs by MTT assay; format: toxicity, cell-based; conditions: Chlorocebus sabaeus (African green monkey); how it was run: as §3
[7] = Cytotoxicity against human HL60 cells assessed as reduction in cell viability measured after 72 hrs by MTT assay; format: functional, cell-based; conditions: HL-60, 72 h; how it was run: as §3
[8] = Cytotoxicity against human H1975-1 cells assessed as reduction in cell viability measured after 72 hrs by MTT assay; format: functional, cell-based; how it was run: as §3

Chain of Cannabinoid receptor 1 (CB1) (P21554 whole entry): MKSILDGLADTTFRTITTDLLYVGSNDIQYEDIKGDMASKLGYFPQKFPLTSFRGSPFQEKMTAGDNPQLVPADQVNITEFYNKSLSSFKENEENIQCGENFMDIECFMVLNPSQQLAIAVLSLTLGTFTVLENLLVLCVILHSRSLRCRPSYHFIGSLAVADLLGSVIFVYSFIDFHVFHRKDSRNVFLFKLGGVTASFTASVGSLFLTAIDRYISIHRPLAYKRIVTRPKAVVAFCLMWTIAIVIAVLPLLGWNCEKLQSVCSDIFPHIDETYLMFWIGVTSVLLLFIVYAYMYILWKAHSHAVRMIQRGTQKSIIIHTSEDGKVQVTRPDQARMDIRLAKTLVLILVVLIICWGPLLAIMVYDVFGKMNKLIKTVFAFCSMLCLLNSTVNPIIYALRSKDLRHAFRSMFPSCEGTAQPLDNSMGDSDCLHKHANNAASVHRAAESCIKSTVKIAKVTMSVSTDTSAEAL
Chain of Cannabinoid receptor 1 (P21554 whole entry): as above
T1 sequence (P34972 whole entry): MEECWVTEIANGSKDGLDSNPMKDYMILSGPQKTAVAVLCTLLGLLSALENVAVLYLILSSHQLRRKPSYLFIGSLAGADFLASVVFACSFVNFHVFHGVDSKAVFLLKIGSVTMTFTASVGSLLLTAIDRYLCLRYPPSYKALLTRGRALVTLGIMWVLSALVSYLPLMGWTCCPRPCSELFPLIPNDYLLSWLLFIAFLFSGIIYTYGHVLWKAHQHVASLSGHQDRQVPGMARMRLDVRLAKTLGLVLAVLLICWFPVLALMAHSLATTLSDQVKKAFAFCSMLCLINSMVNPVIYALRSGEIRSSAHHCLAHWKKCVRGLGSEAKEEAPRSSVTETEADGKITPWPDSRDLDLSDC

Row | Compound | pIC50 (Cannabinoid receptor 1) | pKi (Cannabinoid receptor 1) | inhibition at 1.5 h, 1 µM [1] | inhibition (Cannabinoid receptor 2 [2]) | pIC50 (Cannabinoid receptor 2 [3]) | pKi (Cannabinoid receptor 2 [3]) | Ratio Ki (Homo sapiens) | pIC50 [4] | pIC50 [5] | IC50 at 72 h [6] | pIC50 [7] | pIC50 [8]
1 | O=C(c1cccc2ccccc12)n1c(C2CCCC2)nc2ccccc21 | < 5.00 | < 5.00 | > 50% | > 50% | 5.54 | 6.15 | > 14 | < 5.00 | < 5.00 | > 10 µM | 6.97 | < 5.00
2 | CCCc1nc2ccccc2n1C(=O)c1ccc(OC)cc1 | < 5.00 | < 5.00 | > 50% | > 50% | 5.12 | 5.72 | > 5.26 | < 5.00 | 6.92 | 0.3 µM | 6.99 | < 5.00
3 | O=C(c1cccc2ccccc12)n1c(C2CCC2)nc2ccccc21 | 5.01 | 5.24 | > 50% | > 50% | 5.26 | 5.85 | 4.14 | < 5.00 | < 5.00 | > 10 µM | 6.74 | < 5.00
4 | CC(C)c1nc2ccccc2n1C(=O)c1cccc2ccccc12 | < 5.00 | < 5.00 | > 50% | > 50% | 5.68 | 6.30 | > 20 | < 5.00 | 5.36 | 7.23 µM | 7.15 | < 5.00
5 | COc1ccc(C(=O)n2c(-c3ccc(OC)cc3)nc3ccccc32)cc1 | < 5.00 | < 5.00 | > 50% | > 50% | 5.23 | 5.82 | > 6.7 | < 5.00 | < 5.00 | > 10 µM | 6.76 | < 5.00
6 | COc1ccc(-c2nc3ccccc3n2C(=O)c2cccc3ccccc23)cc1 | 5.09 | 5.31 | > 50% | > 50% | 5.11 | 5.72 | 2.57 | < 5.00 | 5.77 | > 10 µM | 6.84 | < 5.00
7 | CC(C)Cc1sc2ccccc2c1C(=O)c1cccc2ccccc12 | 5.92 | 6.15 | > 50% | > 50% | 5.70 | 6.30 | 1.4 | < 5.00 | < 5.00 | > 10 µM | 7.14 | < 5.00
8 | O=C(c1cccc2ccccc12)c1csc2ccccc12 | < 5.00 | < 5.00 | > 50% | > 50% | 5.96 | 6.70 | > 50 | < 5.00 | < 5.00 | > 10 µM | 7.24 | < 5.00
9 | COc1ccc(C(=O)n2c(C3CCCCC3)nc3ccccc32)cc1 | < 5.00 | < 5.00 | > 50% | > 50% | 5.55 | 6.15 | > 14 | < 5.00 | < 5.00 | 1.64 µM | 7.07 | < 5.00
10 | CCCc1sc2ccccc2c1C(=O)c1cccc2ccccc12 | 6.00 | 6.22 | > 50% | > 50% | 5.37 | 6.00 | 0.6 | < 5.00 | < 5.00 | > 10 µM | 6.89 | < 5.00
11 | CCCCc1nc2ccccc2n1C(=O)c1cccc2ccccc12 | 5.01 | 5.23 | > 50% | > 50% | 5.77 | 6.40 | 14.7 | < 5.00 | 6.25 | 4.1 µM | 6.98 | < 5.00
12 | O=C(c1cc2ccccc2s1)c1cccc2ccccc12 | 5.35 | 5.57 | > 50% | > 50% | 5.39 | 6.00 | 2.7 | < 5.00 | < 5.00 | > 10 µM | 7.29 | < 5.00
13 | COc1ccc(C(=O)n2c(C(C)C)nc3ccccc32)cc1 | < 5.00 | < 5.00 | > 50% | > 50% | 5.49 | 6.10 | > 12.5 | < 5.00 | 6.72 | > 10 µM | 6.20 | < 5.00
14 | COc1ccc(C(=O)n2c(C3CCCC3)nc3ccccc32)cc1 | < 5.00 | < 5.00 | > 50% | > 50% | 5.66 | 6.30 | > 20 | < 5.00 | < 5.00 | > 10 µM | 7.12 | < 5.00
15 | CCCCCc1sc2ccccc2c1C(=O)c1ccc(OC)cc1 | < 5.00 | < 5.00 | > 50% | > 50% | 5.92 | 6.52 | > 33 | < 5.00 | < 5.00 | > 10 µM | 7.08 | < 5.00
